Assay outcomes (PubChem BioAssay)
A selection: hits, their analogues and other compounds. The true share with any hit is near 5.1%.
STAT1 blocker – reduces IFN-gamma driven STAT1 reporter signal; NIH 3T3 STAT1-luciferase reporter, luminescence; inhibition, % at 5.5 µM; hit rate 0.35% among 200,000; AID 920;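 active means inhibition above a set limit, the mean inhibition across all tested compounds plus 3 SD, cut at about 34% in these data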;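 further: 0% = IFN-gamma with DMSO and 100% = IFN-gamma with 300 µM nifuroxazide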
STAT3 blocker – reduces IL-6 driven STAT3 reporter signal; U3A cells, IL-6 STAT3-luciferase reporter, luminescence; host cell line lacks STAT1; inhibition, % at 5.5 µM; hit rate 0.89% among 190,000;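 active means inhibition above the mean inhibition across all screened compounds plus 3 SD, cut at about 44% in these data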;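 further: 0% = DMSO only wells and 100% = 100 µM nifuroxazide control wells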
STAT1 activator – increases IFN-gamma driven STAT1 reporter signal. NIH 3T3 STAT1-luciferase reporter, luminescence; 100% = IFN-gamma alone, no compound. activation (% of control), % at 5.5 µM. hit rate 2.6% among 200,000;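 active means activation above the screen-wide mean activation plus 3 SD, cut at about 130% in these data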;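 further: raw ratio to IFN-gamma control signal so 100% means no change and 0% no light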
APP 5'UTR act – APP 5'UTR luciferase reporter activation | hit rate 1% among 190,000 | SH-SY5Y APP 5'UTR luciferase reporter, luminescence; zero percent = DMSO vehicle wells | activation, % at 2 µM | AID 1276;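 active means activation above a set limit, based on mean plus 3 SD of controls, cut at about 140% in these data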
NF-kB neuron act – compounds increasing NF-kB expression in human neuronal cells | NF-kB reporter expression; stronger effect = higher value | fold change at 12.5 µM | hit rate 1.6% among 190,000 | AID 1239; in the data active means fold change above about 3.3
STAT3 act – activators of IL-6 induced STAT3 signaling; U3A cells, IL-6 STAT3-luciferase reporter, luminescence; 100% = signal with IL-6 EC80 alone; activation (% of control), % at 5.6 µM; hit rate 0.91% among 190,000; AID 871;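 active means activation above the screen-wide mean of compound activation plus 3 SD, cut at about 130% in these data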;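 further: 0% = background luminescence of wells with medium and substrate only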
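Test system: STAT3-luciferase reporter U3A cells; Detection: reporter luminescence signal; Times: 1 h compound pre-exposure, 6 h IL-6 stimulation, 37 °C; Benchmarks: IL-6-only high control; Also added: IL-6 stimulus at 33 ng/mL final.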
STAT1 activ conf – confirmation of STAT1 signaling activators; shares compounds with STAT1 activator; NIH 3T3 STAT1-luciferase reporter, IFN-gamma potentiation, luminescence; 100% = IFN-gamma EC80 alone, no compound; hit rate 97% among 1,200; activation (% of control), % at 5.7 µM;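 active means activation above a set limit carried over from the earlier primary STAT1 screen, cut at about 140% in these data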;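 further: simple ratio to median IFN-gamma plus DMSO wells so 0% means no light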
NFkB act STAT1ct – NF-kappaB activation in STAT1 activator counter-screen | hit rate 43% among 1,200 | HEK293T NF-kB luciferase reporter, TNF-alpha stimulated, luminescence; 100% = TNF-alpha with vehicle only | shares compounds with STAT1 activator | AID 1306 | activation (% of control), % at 5.7 µM;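 active means activation above the mean of solvent-only control wells plus 3 SD, set per campaign, cut at about 130% in these data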;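 further: TNF-alpha given at a submaximal dose yielding about 80% of full reporter signal; values are well signal over median control so 100% means no change and 0% no light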
STAT3 act STAT1c – human STAT3 activation in STAT1 activator counter-screen. hit rate 46% among 1,200. shares compounds with STAT1 activator. U3A cells STAT3-luciferase reporter, IL-6, luminescence; cells lack STAT1; 100 = IL-6 alone, no compound effect. activation (% of control), % at 5.7 µM;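 active means activation above the solvent-only control well mean plus 3 SD, set per plate batch, cut at about 110% in these data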;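 further: 0% = no luminescence and 100% = median IL-6 plus DMSO wells; higher means more STAT3 reporter activation so hits are non-selective activators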
* hit, by the source's call.

How did C(=N\Nc1nc2ccccc2s1)/c1ccc2c(c1)OCO2 do in these assays?
STAT1 blocker: -119; STAT3 blocker: -27; STAT1 activator: 209*; APP 5'UTR act: 180*; NF-kB neuron act: 3.8*; STAT3 act: 118; STAT1 activ conf: 272*; NFkB act STAT1ct: 123; STAT3 act STAT1c: 124*

What do the screens show for `Cc1c(C(=O)N2CCc3ccccc32)oc2ccccc12`?
STAT1 blocker: -62; STAT3 blocker: -5; STAT1 activator: 155*; APP 5'UTR act: 156*; NF-kB neuron act: 8.2*; STAT3 act: 107; STAT1 activ conf: 217*; NFkB act STAT1ct: 141*; STAT3 act STAT1c: 150*

How did CC(C)(C)c1ccc2c(c1)C(=O)c1ccccc1C2=O do in these assays?
STAT1 blocker: -68; STAT3 blocker: 3; STAT1 activator: 162*; APP 5'UTR act: 162*; NF-kB neuron act: 5.3*; STAT3 act: 102; STAT1 activ conf: 209*; NFkB act STAT1ct: 126; STAT3 act STAT1c: 107

How did CCOC(=O)c1ccc(N/C=C/C(=O)c2ccc(OC)c(OC)c2)cc1 do in these assays?
STAT1 blocker: -5; STAT3 blocker: 9; STAT1 activator: 105; APP 5'UTR act: 12; NF-kB neuron act: 1.1; STAT3 act: 93

What do the screens show for `O=C1CC(c2ccco2)Sc2nc3ccccc3n21` (centres undefined)?
STAT1 blocker: -24; STAT3 blocker: -21; STAT1 activator: 122; APP 5'UTR act: 13; NF-kB neuron act: 1.5; STAT3 act: 119

What do the screens show for `Cc1ccc(S(=O)(=O)Nc2ncc(C(F)(F)F)cc2Cl)cc1`?
STAT1 blocker: 9; STAT3 blocker: 5; STAT1 activator: 91; APP 5'UTR act: 1; NF-kB neuron act: 1.2; STAT3 act: 102

Results for Cc1cc(C(=O)COc2cccnc2[N+](=O)[O-])c(C)n1Cc1cccs1 ?
STAT1 blocker: 13; STAT3 blocker: 32; STAT1 activator: 87; APP 5'UTR act: 1; NF-kB neuron act: 1.1; STAT3 act: 75

How did O=C(NCCc1ccccc1)c1n[nH]c2ccccc12 do in these assays?
STAT1 blocker: -74; STAT3 blocker: 13; STAT1 activator: 164*; APP 5'UTR act: 88; NF-kB neuron act: 3.4*; STAT3 act: 93; STAT1 activ conf: 184*; NFkB act STAT1ct: 130; STAT3 act STAT1c: 104

What do the screens show for `COc1ncccc1-c1nnn(-c2ccc(F)cc2)n1`?
STAT1 blocker: -57; STAT1 activator: 155*; APP 5'UTR act: 106; NF-kB neuron act: 3.8*; STAT1 activ conf: 194*; NFkB act STAT1ct: 132; STAT3 act STAT1c: 112*

How did C=CCn1c(SCC(=O)Nc2ccc(-c3nc4ccc(C)cc4s3)cc2)nnc1-c1ccccc1 do in these assays?
STAT1 blocker: -61; STAT3 blocker: 25; STAT1 activator: 156*; APP 5'UTR act: 146*; NF-kB neuron act: 1.1; STAT3 act: 78; STAT1 activ conf: 198*; NFkB act STAT1ct: 110; STAT3 act STAT1c: 94

Results for C=CCn1c(C)cc(C(=O)CSc2nc3ccccc3o2)c1C ?
STAT1 blocker: -65; STAT3 blocker: 32; STAT1 activator: 160*; APP 5'UTR act: 107; NF-kB neuron act: 2.2; STAT3 act: 75; STAT1 activ conf: 215*; NFkB act STAT1ct: 120; STAT3 act STAT1c: 103

Results for COc1ccc(-c2csc(Nc3ccc(C)cn3)n2)cc1OC ?
STAT1 blocker: -24; STAT3 blocker: 17; STAT1 activator: 122; APP 5'UTR act: 31; NF-kB neuron act: 1.2; STAT3 act: 89

Results for Clc1cccc(/C=N/Nc2ncnc3ccccc23)c1 ?
STAT1 blocker: -67; STAT3 blocker: -33; STAT1 activator: 162*; NF-kB neuron act: 4.4*; STAT3 act: 133; STAT1 activ conf: 227*; NFkB act STAT1ct: 143*; STAT3 act STAT1c: 134*

Results for Cn1cccc1/C=C1\CCC/C(=C\c2cccn2C)C1=O ?
STAT1 blocker: -56; STAT3 blocker: 13; STAT1 activator: 152*; APP 5'UTR act: 143*; NF-kB neuron act: 6*; STAT3 act: 93; STAT1 activ conf: 228*; NFkB act STAT1ct: 155*; STAT3 act STAT1c: 108

What do the screens show for `Cc1cc(C(=O)NCCC2=CCCCC2)c(C)o1`?
STAT1 blocker: -47; STAT3 blocker: 12; STAT1 activator: 155*; APP 5'UTR act: 136*; NF-kB neuron act: 2.3; STAT3 act: 93; STAT1 activ conf: 181*; NFkB act STAT1ct: 120; STAT3 act STAT1c: 110

Results for O=S(=O)(c1cccs1)N1CCC(CO)(Cc2cccc(F)c2)CC1 ?
STAT1 blocker: 0; STAT3 blocker: 7; STAT1 activator: 99; APP 5'UTR act: -6; NF-kB neuron act: 1.2; STAT3 act: 100

What do the screens show for `Clc1ccc(/C=N/Nc2ncnc3ccccc23)cc1Cl`?
STAT1 blocker: -63; STAT3 blocker: -26; STAT1 activator: 158*; NF-kB neuron act: 4.9*; STAT3 act: 127; STAT1 activ conf: 208*; NFkB act STAT1ct: 151*; STAT3 act STAT1c: 135*

How did Cc1ccc2[nH]c(SCC(=O)N3CCOCC3)nc2c1C do in these assays?
STAT1 blocker: -30; STAT3 blocker: -23; STAT1 activator: 122; APP 5'UTR act: 23; NF-kB neuron act: 2.3; STAT3 act: 119

Results for OCCNc1c2ccccc2nc2ccccc12 ?
STAT1 blocker: -65; STAT3 blocker: -26; STAT1 activator: 158*; APP 5'UTR act: 6; NF-kB neuron act: 0.92; STAT3 act: 130; STAT1 activ conf: 159*; NFkB act STAT1ct: 133; STAT3 act STAT1c: 117*

Results for CCOC(=O)c1sc(NC(=O)Nc2ccc(Cl)cc2)cc1C ?
STAT1 blocker: -3; STAT3 blocker: 11; STAT1 activator: 103; APP 5'UTR act: 38; NF-kB neuron act: 1.3; STAT3 act: 96

Results for COc1ccc(Nc2nc3c(C)cccc3cc2C#N)c(OC)c1 ?
STAT1 blocker: 5; STAT3 blocker: 0; STAT1 activator: 95; APP 5'UTR act: 4; NF-kB neuron act: 1.3; STAT3 act: 105
